Test system: HA-YAP
Test: Immunoprecipitation of Smad7 with HA-YAP in HEK293T cells
Type: cell-based, human
Conditions: full-length Smad7 wild type or variants with HA-YAP
Procedure, shortened: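 HEK293T cells were transfected with epitope-tagged constructs (HA-YAP with full-length Smad7 wild type or variants) and treated where indicated with TGF-β1 at 100 pM. Lysates were immunoprecipitated with anti-Flag antibody, then immunoblotted with antibodies against the tags.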

B1: S206A: Smad7 mutant S206A, flag epitope-tagged plasmid expressed in HEK293T (protein, UniProt O15105 1-426, looked up, variant S206A)
chain: MFRTKRSALVRRLWRSRAPGGEDEEEGAGGGGGGGELRGEGATDSRAHGAGGGGPGRAGCCLGKAVRGAKGHHHPHPPAAGAGAAGGAEADLKALTHSVLKKLKERQLELLLQAVESRGGTRTACLLLPGRLDCRLGPGAPAGAQPAQPPSSYSLPLLLCKVFRWPDLRHSSEVKRLCCCESYGKINPELVCCNPHHLSRLCELEAPPPPYSRYPMDFLKPTADCPDAVPSSAETGGTNYLAPGGLSDSQLLLEPGDRSHWCVVAYWEEKTRVGRLYCVQEPSLDIFYDLPQGNGFCLGQLNSDNKSQLVQKVRSKIGCGIQLTREVDGVWVYNRSSYPIFIKSATLDNPDSRTLLVHKVFPGFSIKAFDYEKAYSLQRPNDHEFMQQPWTGFTVQISFVKGWGQCYTRQFISSCPCWLEVIFNSR
modifications: full-length FLAG tag
binding to HA-YAP in immunoprecipitation: binding is observed

Reference: paper PMC3472128 (Structure (London, England : 1993), 2012)
